Test results from ChEMBL document CHEMBL3526035, “Role of the intestinal peptide transporter PEPT1 in oseltamivir absorption: in vitro and in vivo studies” (Drug Metab Dispos, 2012).

Tests used:
[1] = Tmax in adult fasted Sprague-Dawley rat at 30 mg/kg, po administered as water solution by HPLC-tandem mass spectrometry; assay type: ADME, organism-based; parameters: dose 30 mg/kg, route oral; conditions: in vivo
Outline: (§1)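 Male Sprague-Dawley rats (7–8 weeks, 243–283 g) had jugular-vein cannulas and 3 days' recovery. Fasting ran from 6 h predose through the 6 h study. Three rats per vehicle received 30 mg/kg oral (10 ml/kg). Blood was sampled 0.25–6 h into K2EDTA tubes with dichlorvos. Plasma was assayed by HPLC-MS/MS (0.1–500 µg/l). Tmax was read graphically (noncompartmental).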

[2] = Tmax in adult fasted Sprague-Dawley rat at 30 mg/kg, po administered as solution in bovine milk by HPLC-tandem mass spectrometry; assay type: ADME, organism-based; parameters: dose 30 mg/kg, route oral; conditions: in vivo; outline: as §1
[3] = AUC(0 to 6 hrs) in adult fasted Sprague-Dawley rat at 30 mg/kg, po administered as solution in bovine milk by HPLC-tandem mass spectrometry; assay type: ADME, organism-based; parameters: time < 6 hr, dose 30 mg/kg, route oral; conditions: in vivo
Outline: (§2)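 Adult male Sprague-Dawley rats (243-283 g), jugular-cannulated, fasted from 6 h before dosing through the 6-h study. Given 30 mg/kg orally (free base) at 10 ml/kg, n=3/group. Blood sampled at 0.25-6 h into K2EDTA with dichlorvos esterase inhibitor. Plasma assayed by LC-MS/MS (0.1-500 μg/l). Noncompartmental analysis: linear-trapezoid AUC; infinity extrapolation via log-linear terminal λz.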

[4] = Tmax in adult fasted Sprague-Dawley rat at 30 mg/kg, po administered as 125 mM aqueous Gly-Sar solution by HPLC-tandem mass spectrometry; assay type: ADME, organism-based; parameters: dose 30 mg/kg, route oral; conditions: in vivo; outline: as §1
[5] = AUC(0 to infinity) in adult fasted Sprague-Dawley rat at 30 mg/kg, po administered as 125 mM aqueous Gly-Sar solution by HPLC-tandem mass spectrometry; assay type: ADME, organism-based; parameters: time infinity, dose 30 mg/kg, route oral; conditions: plasma; outline: as §2
[6] = Cmax in adult fed Sprague-Dawley rat at 30 mg/kg, po administered as water solution by HPLC-tandem mass spectrometry; assay type: ADME, organism-based; parameters: dose 30 mg/kg, route oral; conditions: in vivo
Outline: (§3)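 Adult cannulated Sprague-Dawley rats, fasted (from 6 h predose) or fed, dosed orally at 30 mg/kg (10 ml/kg), 3 per group. Serial jugular plasma with dichlorvos stabilisation, measured by LC-MS/MS. Cmax read graphically from the concentration-time profile.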

[7] = Tmax in adult fed Sprague-Dawley rat at 30 mg/kg, po administered as water solution by HPLC-tandem mass spectrometry; assay type: ADME, organism-based; parameters: dose 30 mg/kg, route oral; conditions: in vivo
Outline: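 Cannulated adult male Sprague-Dawley rats with chow ad libitum, 3 per vehicle, were given oral 30 mg/kg (10 ml/kg). Plasma analysis was by HPLC-MS/MS, with Tmax taken graphically from concentration-time profiles.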

[8] = Cmax in adult fed Sprague-Dawley rat at 30 mg/kg, po administered as solution in bovine milk by HPLC-tandem mass spectrometry; assay type: ADME, organism-based; parameters: dose 30 mg/kg, route oral; conditions: in vivo; outline: as §3
[9] = AUC(0 to 24 hrs) in adult fed Sprague-Dawley rat at 30 mg/kg, po administered as water solution by HPLC-tandem mass spectrometry; assay type: ADME, organism-based; parameters: time < 24 hr, dose 30 mg/kg, route oral; conditions: plasma
Outline: (§4)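 Sprague-Dawley males, 7-8 weeks, 243-283 g, jugular-cannulated, 3 days' recovery; fed (chow ad libitum). Single oral dose of 30 mg/kg (free base) at 10 ml/kg; 3 rats/group. Jugular blood taken at 0.25-24 h into K2EDTA with dichlorvos, kept on ice. Plasma analysed by validated LC-MS/MS (0.1-500 μg/l). Noncompartmental analysis; AUC by linear trapezoid, AUC0-∞ extrapolated using λz.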

[10] = Drug uptake in CHOK1 cells at pH 5 by HPLC coupled with radiodetection analysis; assay type: ADME, cell-based, Cricetulus griseus; conditions: chinese hamster, cho-k1, pH 5
[11] = Drug uptake in CHOK1 cells at pH 6 by HPLC coupled with radiodetection analysis; assay type: ADME, cell-based, Cricetulus griseus; conditions: chinese hamster, cho-k1, pH 6
[12] = Drug uptake in CHOK1 cells incubated for 30s to 15 mins by HPLC coupled with radiodetection analysis; assay type: ADME, cell-based, Cricetulus griseus; conditions: chinese hamster, cho-k1, 0.25 h
Outline: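 Accumulation of [14C]oseltamivir or its carboxylate in CHO-PEPT1 versus CHO-K1 cells. Conditions varied: KH buffer (with MES) or Hanks' balanced salt solution, pH 5 or 6 readjusted after substrate addition, 30 s to 15 min at 37°C. Uptake was quenched with ice-cold PBS-BSA, followed by Triton X-100 lysis, scintillation counting, and BCA protein normalization. HPLC-radiodetection checked ester stability.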

[13] = AUC(0 to infinity) in adult fed Sprague-Dawley rat at 30 mg/kg, po administered as solution in bovine milk by HPLC-tandem mass spectrometry; assay type: ADME, organism-based; parameters: time infinity, dose 30 mg/kg, route oral; conditions: in vivo; outline: as §4
[14] = AUC(0 to 6 hrs) in adult fed Sprague-Dawley rat at 30 mg/kg, po administered as 125 mM aqueous Gly-Sar solution by HPLC-tandem mass spectrometry; assay type: ADME, organism-based; parameters: time < 6 hr, dose 30 mg/kg, route oral; conditions: plasma; outline: as §4
[15] = AUC(0 to 24 hrs) in adult fed Sprague-Dawley rat at 30 mg/kg, po administered as 125 mM aqueous Gly-Sar solution by HPLC-tandem mass spectrometry; assay type: ADME, organism-based; parameters: time < 24 hr, dose 30 mg/kg, route oral; conditions: plasma; outline: as §4
[16] = AUC(0 to infinity) in adult fed Sprague-Dawley rat at 30 mg/kg, po administered as 125 mM aqueous Gly-Sar solution by HPLC-tandem mass spectrometry; assay type: ADME, organism-based; parameters: time infinity, dose 30 mg/kg, route oral; conditions: plasma; outline: as §4
[17] = Cmax in juvenile fasted Sprague-Dawley rat at 30 mg/kg, po administered as solution in bovine milk by HPLC-tandem mass spectrometry; assay type: ADME, organism-based; parameters: dose 30 mg/kg, route oral; conditions: in vivo
Outline: (§5)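 7-day-old Sprague-Dawley pups (9.7-18.9 g, both sexes), 15 per group. Given 30 mg/kg by oral gavage (10 ml/kg); breast-fed pups stayed with dams, fasted pups were removed 8 h before dosing. Blood taken by cardiac puncture under isoflurane at 0.25, 0.5, 1, 2 and 5 h, n=3 per time point (composite design). Dichlorvos-treated plasma assayed by LC-MS/MS; AUC0-5h by noncompartmental analysis.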

[18] = AUC(0 to 5 hrs) in juvenile fasted Sprague-Dawley rat at 30 mg/kg, po administered as solution in bovine milk by HPLC-tandem mass spectrometry; assay type: ADME, organism-based; parameters: time < 5 hr, dose 30 mg/kg, route oral; conditions: in vivo; outline: as §5
[19] = Cmax in healthy human at 150 mg, po administered as single dose by HPLC-tandem mass spectrometry under fasting conditions; assay type: ADME, organism-based; parameters: dose 150 mg, route oral; conditions: in vivo
Outline: (§6)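 Open-label crossover in 18 healthy volunteers (9 male, 9 female, mean age 26). Each received marketed oseltamivir 150 mg orally, once fasted from midnight and once after a high-fat, high-calorie breakfast, with a 7-10 day washout. Plasma and urine collected over 0-72 h and analysed by HPLC-MS/MS. AUC and Cmax compared after log transformation.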

[20] = Terminal half life in healthy human at 150 mg, po administered as single dose by HPLC-tandem mass spectrometry under fasting conditions; assay type: ADME, organism-based; conditions: in vivo, read-out: beta t1/2 (converted)
Outline: (§7)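 Open-label crossover food-effect study in 18 healthy volunteers (9 male, 9 female, mean age 26). Each received a single 150 mg oral dose of the marketed formulation, once fasting from midnight and once after a high-fat, high-calorie breakfast, separated by a 7–10 day washout. Plasma and urine were collected over 0–72 h and assayed by HPLC-MS/MS for oseltamivir and carboxylate.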

[21] = AUC(0 to 24 hrs) in healthy human at 150 mg, po administered as single dose by HPLC-tandem mass spectrometry under fasting conditions; assay type: ADME, organism-based; parameters: dose 150 mg, time < 24 hr, route oral; conditions: plasma; outline: as §6
[22] = Renal clearance in healthy human at 150 mg, po administered as single dose by HPLC-tandem mass spectrometry under fasting conditions; assay type: ADME, organism-based, Kidney; conditions: in vivo; outline: as §7
[23] = Drug excretion in healthy human urine assessed as unchanged drug level at 150 mg, po administered as single dose by HPLC-tandem mass spectrometry under fed conditions; assay type: ADME, organism-based; conditions: read-out: Drug excretion; outline: as §6

Tmax [1] | Tmax [2] | AUC(0-t) at 6 h [3] | Tmax [4] | AUC(0-inf) [5] | Cmax [6] | Tmax [7] | Cmax [8] | AUC(0-t) at 24 h [9] | Drug uptake [10] | Drug uptake [11] | Drug uptake [12] | AUC(0-inf) [13] | AUC(0-t) at 6 h [14] | AUC(0-t) at 24 h [15] | AUC(0-inf) [16] | Cmax [17] | AUC(0-t) at 5 h [18] | Cmax [19] | half-life [20] | SMILES | other results
64.8 min | 115 min | 5810 ng·h/mL | 70.2 min | 8860 ng·h/mL | 1110 ng/mL | 45 min | 1310 ng/mL | 5280 ng·h/mL | Active | Active | Active | 6340 ng·h/mL | 2960 ng·h/mL | 4860 ng·h/mL | 4870 ng·h/mL | 2460 ng/mL | 9260 ng·h/mL | 551 ng/mL | 412 min | CCC(CC)O[C@@H]1C=C(C(=O)O)C[C@H](N)[C@H]1NC(C)=O [OSELTAMIVIR CARBOXYLATE] | AUC(0-t) at 24 h [21]: 5540 ng·h/mL; CL renal [22]: 223 mL/min; dose excreted [23]: 55.5%
49.8 min | 30 min | 3010 ng·h/mL | 15 min | 3810 ng·h/mL | 1270 ng/mL | 24.6 min | 1430 ng/mL | 2510 ng·h/mL | Active | Active | Active | 2810 ng·h/mL | 2280 ng·h/mL | 2830 ng·h/mL | 2840 ng·h/mL | 7990 ng/mL | 26900 ng·h/mL | 124 ng/mL | 96.6 min | CCOC(=O)C1=C[C@@H](OC(CC)CC)[C@H](NC(C)=O)[C@@H](N)C1 [OSELTAMIVIR] | AUC(0-t) at 24 h [21]: 238 ng·h/mL; CL renal [22]: 340 mL/min; dose excreted [23]: 4.32%
